Measured values pooled from the literature.
Lines come from different studies, so protocols differ.
Target: Serine/threonine-protein kinase 32A (STK32A, Homo sapiens, UniProt Q8WU08)

Structure (SMILES)	read-out	mode	technique	tested at	endpoint	value
CN(C)c1nccc(-c2cnc3ncccn23)n1	binding			1 µM	remaining binding	47%
CN1CC(Oc2cnc(C#N)cc2-c2ccn3nc(NC(=O)C4CC4)cc3c2)C1	enzyme activity	inhibitor		1 µM	inhibition	3%
Cc1ccc(C(=O)Nc2ccc(CN3CCN(C)CC3)c(C(F)(F)F)c2)cc1C#Cc1cnc2cccnn12	cell-free assay			23.5 nM	remaining signal	90%
CN1CCC2(CC1)NC(=O)c1c(c3ccc(Cl)c(Cl)c3n1C)C2C#N (racemic)	thermal stability		DSF	10 µM	ΔTm	-0.4 °C
Nc1ncnc2occ(-c3ccc(NC(=O)Nc4cc(C(F)(F)F)ccc4F)cc3)c12	cell-free assay			20 µM	remaining signal	3.2%
Cn1c2c(c3ccc(Cl)c(Cl)c31)C(C#N)C1(CCCCC1)NC2=O (racemic)	thermal stability		DSF	10 µM	ΔTm	0.2 °C
Cc1c(C(=O)O)cc(-c2ccc(C3CCNCC3)cc2)c2ccc(-c3ccc(C(F)(F)F)cc3)cc12	binding		competition with immobilised ligand	1 µM	remaining binding	89%
COc1cc(Cl)c(C(=O)N[C@@H](CN[C@H]2CC[C@@H](N)CC2)Cc2ccc(C#N)cc2)cc1-c1ccc(CN[C@H](C)c2ccc(C)cc2)o1	enzyme activity	inhibitor		1 µM	remaining activity	97%
O=C(NC[C@@H]1[C@H]2CN(C(=O)OCc3cc(C(F)(F)F)cc(C(F)(F)F)c3)C[C@@H]12)c1ccc2[nH]nnc2c1	cell-free assay		competition with immobilised ligand	1 µM	remaining binding	72%
Cn1c2c(Cl)c(Cl)ccc2c2cc(N)[nH]c(=O)c21	thermal stability		DSF	10 µM	ΔTm	-0.3 °C
